The source made the active and inactive calls. No cut-off for these calls is given here.
Experiments:
Rattus norvegicus [1] = species: Rattus norvegicus; assay: Activation of soluble guanylyl cyclase in Wistar rat aortic smooth muscle cell assessed as increase of cGMP accumulation at 1 uM after 15 mins by enzyme immunoassay
Procedure, shortened: (§1)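 Confluent rat aortic smooth muscle cells were exposed to vehicle or compound (0.01−1 μM) for 15 min, alone or together with 1 μM BAY 58-2667. cGMP was then extracted and quantified. Values are means ± SEM, n = 4.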

Rattus norvegicus [2] = species: Rattus norvegicus; assay: Inhibition of soluble guanylyl cyclase in Wistar rat aortic smooth muscle cell assessed as reduction of cGMP accumulation at 1 uM after 15 mins by enzyme immunoassay; procedure, shortened: as §1
Rattus norvegicus [3] = species: Rattus norvegicus; assay: Activation of soluble guanylyl cyclase in Wistar rat aortic smooth muscle cell assessed as increase of cGMP accumulation after 15 mins by enzyme immunoassay; procedure, shortened: as §1

| Activity (Rattus norvegicus [1]) | inhibition (Rattus norvegicus [2]) | Activity (Rattus norvegicus [3]) | SMILES |
| --- | --- | --- | --- |
| inactive | – | – | O=C(O)CCCCCN(CCc1ccccc1OCc1ccc(CCc2ccccc2)cc1)Cc1ccc(C(=O)O)cc1 |
| – | 80% | – | O=C(O)CCCC(=O)N(CCc1ccccc1OCc1ccc(CCc2ccccc2)cc1)Cc1ccc(C(=O)O)cc1 |
| inactive | – | – | O=C(O)CCCN(CCc1ccccc1OCc1ccc(CCc2ccccc2)cc1)Cc1ccc(C(=O)O)cc1 |
| Active | – | Dose-dependent effect | O=C(O)CCCCN(CCc1ccccc1OCc1ccc(-c2ccc(Oc3ccccc3)cc2)cc1)Cc1ccc(C(=O)O)cc1 |
| Active | – | – | O=C(O)CCCCN(CCc1ccccc1OCc1ccc(-c2ccc(OCc3ccccc3)cc2)cc1)Cc1ccc(C(=O)O)cc1 |
| Active | – | – | COc1ccc(COc2ccc(-c3ccc(COc4ccccc4CCN(CCCCC(=O)O)Cc4ccc(C(=O)O)cc4)cc3)cc2)cc1 |
| – | 80% | – | O=C(O)CCC(=O)N(CCc1ccccc1OCc1ccc(CCc2ccccc2)cc1)Cc1ccc(C(=O)O)cc1 |
| Active | – | – | O=C(O)CCCC(=O)N(CCc1ccccc1OCc1ccc(-c2ccc(OCc3ccccc3)cc2)cc1)Cc1ccc(C(=O)O)cc1 |
| – | 80% | – | O=C(O)CCCCC(=O)N(CCc1ccccc1OCc1ccc(CCc2ccccc2)cc1)Cc1ccc(C(=O)O)cc1 |

Reference: ChEMBL document CHEMBL2440030, “Insights into soluble guanylyl cyclase activation derived from improved heme-mimetics” (J Med Chem, 2013)
